One assay deals with RD-HGA16. Put plainly: Ratio of Ke for NPS Asn107 mutant receptor to Ke for NPS Ile107 mutant receptor expressed in RD-HGA16 cells. The class given is cell-based.
Assay [1] is described as follows: Antagonist activity at NPS Asn107 mutant receptor expressed in RD-HGA16 cells assessed by calcium mobilization by FlexStation assay. The class given is functional. In short, it runs like this:
(§1)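 Cells loaded with calcium3 dye for 1 h; calcium mobilization read on FlexStation. Compounds tested separately for intrinsic activity and for inhibition of NPS. Ke from an 8-point half-log NPS concentration-response run with and without one compound concentration, at least two concentrations giving at least four-fold rightward EC50 shift; Ke = [L]/(DR-1). Mean ± SE, at least three independent experiments.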

A short description of assay [2]: Antagonist activity at NPS Ile107 mutant receptor expressed in RD-HGA16 cells assessed by calcium mobilization by FlexStation assay. The class given is functional. In short, it runs like this:
as §1

Assay [3] is described as follows: Antagonist activity at NPS Ile107 mutant receptor expressed in RD-HGA16 cells. The class given is functional. The gist of the method: as §1
The nature of assay [4]: Antagonist activity at NPS Asn107 mutant receptor expressed in RD-HGA16 cells. The class given is functional. The gist of the method: as §1

Some results are limits rather than exact numbers.

For the molecule `C[C@@H](NC(=O)N1CCN2C(=O)OC(c3ccccc3)(c3ccccc3)C2C1)c1ccccc1` (stereo partly specified), the Ratio Ke in the assay with RD-HGA16 amounted to 0.7. The Ke is on record as 229 nM in assay [1] and 317 nM in assay [2].

In the case of `O=C(NCc1ccccc1)N1CCN2C(=O)OC(c3ccccc3)(c3ccccc3)C2C1` (stereo unspecified), the Kb is 0.0326 µM in assay [3] and 0.0217 µM in assay [4]. Moreover, the Ratio Ke with RD-HGA16 stood at 4.8. The Ke in assay [1] was 47 nM; in assay [2] it was 9.9 nM.

Turning to `O=C(NCCc1ccc(F)cc1)N1CCN2C(=O)OC(c3ccccc3)(c3ccccc3)C2C1` (stereo unspecified), the Ratio Ke with RD-HGA16 was 1. Also, the Ke in assay [1] is on record as 326 nM; in assay [2], 321 nM.

With `O=C(NCCc1ccc2c(c1)OCO2)N1CCN2C(=O)OC(c3ccccc3)(c3ccccc3)C2C1` (stereo unspecified), the Ratio Ke in the assay with RD-HGA16 stood at 1.2. Besides, the Ke is listed as 690 nM in assay [1] and 567 nM in assay [2].

Regarding `O=C(COc1ccc(F)cc1)N1CCN2C(=O)OC(c3ccccc3)(c3ccccc3)C2C1` (stereo unspecified), in the assay with RD-HGA16, the Ratio Ke is 1.1. The Ke in assay [1] is 267 nM; in assay [2], 244 nM.

`O=C(NCc1ccc(F)cc1)N1CCN2C(=O)OC(c3ccccc3)(c3ccccc3)C2C1` (stereo unspecified): the Kb in assay [3] was found to be 0.0279 µM; in assay [4], 0.0169 µM; in assay [1] (RD-HGA16) it was 0.0169 µM; in assay [2] (RD-HGA16) it was 0.0279 µM. The Ratio Ke with RD-HGA16 amounted to 3.8. Besides, the Ke in assay [1] worked out at 52 nM; in assay [2], 13.7 nM.

`O=C1OC(c2ccccc2)(c2ccccc2)C2CN(C(=S)NCCN3CCCCC3)CCN12` (stereo unspecified): the Ratio Ke in the assay with RD-HGA16 is 1.3. For the same molecule, the Ke stood at 354 nM in assay [1] and 280 nM in assay [2].

Regarding `O=C(NCCCCc1ccccc1)N1CCN2C(=O)OC(c3ccccc3)(c3ccccc3)C2C1` (stereo unspecified), the Ratio Ke in the assay with RD-HGA16 came out at 0.8. Moreover, the Ke in assay [1] was found to be 437 nM; in assay [2] it was 537 nM.

Consider `O=C(NCCN1CCCCC1)N1CCN2C(=O)OC(c3ccccc3)(c3ccccc3)C2C1` (stereo unspecified), for which the Ratio Ke with RD-HGA16 was determined as 4.5. Moreover, the results for the Ke in assay [1] and in assay [2] were 490 nM and 109 nM, respectively.

As to `N[C@H](Cc1ccccc1)C(=O)N1CCN2C(=O)OC(c3ccccc3)(c3ccccc3)C2C1` (stereo partly specified), the Ratio Ke with RD-HGA16 amounted to 5.1. Besides, the Ke is 4640 nM in assay [1] and 911 nM in assay [2].

On to `O=C(OCc1ccccc1)N1CCN2C(=O)OC(c3ccccc3)(c3ccccc3)C2C1` (stereo unspecified), for which, in the assay on RD-HGA16, the Ratio Ke came out at 1. For the same molecule, the Ke in assay [1] worked out at 353 nM; in assay [2] it was 354 nM.

For the molecule `O=C1OC(c2ccccc2)(c2ccccc2)C2CN(C(=S)NCCN3CCOCC3)CCN12` (stereo unspecified), the Ratio Ke with RD-HGA16 was 0.7. For the same molecule, the Ke in assay [1] was determined as 2560 nM; in assay [2] it was 3760 nM.

For `CN1CCN2C(=O)OC(c3ccccc3)(c3ccccc3)C2C1` (stereo unspecified), the Ke in assay [1] and in assay [2] was more than 4000 nM in each case.

`O=C(NCCCc1ccccc1)N1CCN2C(=O)OC(c3ccccc3)(c3ccccc3)C2C1` (stereo unspecified): in the assay with RD-HGA16, the Ratio Ke was determined as 1.3. Besides, the figures for the Ke in assay [1] and in assay [2] were 417 nM and 309 nM, respectively.

Consider `O=C1OC(c2ccccc2)(c2ccccc2)C2CN(CCCCc3ccc(F)cc3)CCN12` (stereo unspecified), for which the Ratio Ke in the assay on RD-HGA16 is 1. For the same molecule, the Ke is 1100 nM in assay [1] and 1110 nM in assay [2].

With `O=C(CCc1ccc(F)cc1)N1CCN2C(=O)OC(c3ccccc3)(c3ccccc3)C2C1` (stereo unspecified), the Ratio Ke in the assay on RD-HGA16 is 1.4. The Ke came to 460 nM in assay [1] and 339 nM in assay [2].

Take `CCOC(=O)CNC(=O)N1CCN2C(=O)OC(c3ccccc3)(c3ccccc3)C2C1` (stereo unspecified): the Ratio Ke with RD-HGA16 is 1.7. The Ke in assay [1] is listed as 1260 nM; in assay [2], 726 nM.

As to `CN(Cc1ccc(F)cc1)C(=O)N1CCN2C(=O)OC(c3ccccc3)(c3ccccc3)C2C1` (stereo unspecified), in the assay on RD-HGA16, the Ratio Ke is 2.8. Moreover, the values for the Ke in assay [1] and in assay [2] were 588 nM and 214 nM, respectively.

As for `O=C(O)CNC(=O)N1CCN2C(=O)OC(c3ccccc3)(c3ccccc3)C2C1` (stereo unspecified), the Ke in assay [1] and in assay [2] was more than 4000 nM in each case.

The record behind these values is ChEMBL document CHEMBL1158162, “Identifying structural features on 1,1-diphenyl-hexahydro-oxazolo[3,4-a]pyrazin-3-ones critical for Neuropeptide S antagonist activity” (2008).
